Results published in ChEMBL document CHEMBL3994580, “A novel class of α-glucosidase and HMG-CoA reductase inhibitors from Ganoderma leucocontextum and the anti-diabetic properties of ganomycin I in KK-Ay mice” (Eur J Med Chem, 2017).
Calls of active or inactive are those of the source. No cut-off for these calls is given here.

What was measured:
[1] = Inhibition of alpha-glucosidase in rat small intestinal mucosa assessed as reduction in glucose production using p-nitrophenyl alpha-D-glucopyranoside as substrate measured after 40 mins by glucose oxidase assay
In short: (§1)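 Rat small intestinal mucosa enzyme. Compound in DMSO mixed with substrate (maltose, sucrose or pNPG) and enzyme in 0.1 M phosphate buffer pH 6.9, incubated 40 min. Glucose released measured by glucose oxidase kit at 550 nm. Blank lacked enzyme, control lacked compound. Percent inhibition calculated from blank-corrected OD.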

[2] = target: T1, 3-hydroxy-3-methylglutaryl-coenzyme A reductase (Sus scrofa, UniProt Q1W675); assay: (§2) Inhibition of HMG-CoA reductase in pig liver microsomes using HMG-CoA as substrate preincubated for 5 mins followed by NADPH addition measured after 15 mins by colorimetric method
T1 sequence (Q1W675 whole entry): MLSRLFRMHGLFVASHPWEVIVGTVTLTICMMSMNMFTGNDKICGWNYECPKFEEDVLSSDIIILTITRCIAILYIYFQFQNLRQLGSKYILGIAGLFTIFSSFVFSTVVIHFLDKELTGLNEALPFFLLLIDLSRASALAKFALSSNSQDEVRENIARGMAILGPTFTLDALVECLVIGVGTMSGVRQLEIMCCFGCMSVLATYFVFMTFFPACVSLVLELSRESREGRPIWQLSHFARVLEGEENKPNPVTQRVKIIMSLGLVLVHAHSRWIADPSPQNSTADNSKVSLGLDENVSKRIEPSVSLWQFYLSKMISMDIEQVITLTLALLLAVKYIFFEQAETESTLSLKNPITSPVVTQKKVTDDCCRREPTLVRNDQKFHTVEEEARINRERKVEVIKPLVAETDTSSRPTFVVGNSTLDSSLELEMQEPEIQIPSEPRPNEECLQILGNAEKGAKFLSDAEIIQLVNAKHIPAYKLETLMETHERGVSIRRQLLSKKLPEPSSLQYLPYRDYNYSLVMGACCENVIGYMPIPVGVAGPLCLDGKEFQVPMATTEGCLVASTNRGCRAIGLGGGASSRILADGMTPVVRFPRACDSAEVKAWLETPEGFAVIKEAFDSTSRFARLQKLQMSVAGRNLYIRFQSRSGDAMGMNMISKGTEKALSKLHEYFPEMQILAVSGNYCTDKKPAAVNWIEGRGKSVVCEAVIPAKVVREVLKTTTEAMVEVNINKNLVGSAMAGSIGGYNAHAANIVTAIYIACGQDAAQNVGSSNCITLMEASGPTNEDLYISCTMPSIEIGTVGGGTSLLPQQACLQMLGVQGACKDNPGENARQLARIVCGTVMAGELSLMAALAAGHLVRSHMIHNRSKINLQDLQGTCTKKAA
In short: (§3)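 HMG-CoA reductase activity followed by absorbance at 340 nm. Blank had potassium phosphate buffer instead of enzyme, and control had buffer instead of compound. Percent inhibition calculated from blank-corrected OD.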

[3] = target: T2, 3-hydroxy-3-methylglutaryl-coenzyme A reductase (Sus scrofa) (UniProt Q1W675); assay: as §2; in short: as §3
T2 sequence (whole entry): T1 sequence (Q1W675 whole entry)

Saccharomyces cerevisiae = assay: Non-competitive inhibition of baker's yeast alpha-glucosidase using varying levels of p-nitrophenyl alpha-D-glucopyranoside as substrate preincubated for 10 mins followed by substrate addition measured for 15 mins by Lineweaver-Burk plot analysis
In short: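 Kinetics with inhibitor at 0.3 to 1 μM against α-glucosidase. pNPG at 2, 4, 6 and 8 μM. Initial velocities measured with and without inhibitor, and inhibition type assigned from Michaelis-Menten and Lineweaver-Burk plots.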

[4] = Inhibition of baker's yeast alpha-glucosidase using p-nitrophenyl alpha-D-glucopyranoside as substrate preincubated for 10 mins followed by substrate addition measured for 15 mins; parameters: species or system Saccharomyces cerevisiae
In short: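 Baker's yeast α-glucosidase with pNPG, read at 405 nm. Control contained phosphate buffer in place of compound, and blank contained buffer in place of enzyme.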

[5] = target: Sucrase-isomaltase, intestinal (Rattus norvegicus, UniProt P23739); assay: Inhibition of sucrase in rat small intestinal mucosa assessed as reduction in glucose production using sucrose as substrate measured after 40 mins by glucose oxidase assay; in short: as §1
[6] = Inhibition of maltase in rat small intestinal mucosa assessed as reduction in glucose production using maltose as substrate measured after 40 mins by glucose oxidase assay; in short: as §1
Mus musculus [7] = assay: Antidiabetic activity in KK-Ay diabetic mouse model assessed as reduction in blood glucose level at 10 mg/kg/day administered via oral gavage once daily measured on day 19 at 30 to 60 mins post insulin challenge by insulin tolerance test; type: functional, organism-based
In short: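 ITT on day 19 of treatment: after 4 h fasting, insulin 0.6 U·kg-1 given intraperitoneally. Glycaemia was sampled from the tail tip before and at set times after injection, and the AUC was computed. Mean ± SEM, n = 8.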

Mus musculus [8] = assay: Antidiabetic activity in KK-Ay diabetic mouse model assessed as increase in insulin sensitivity index at 10 mg/kg/day administered via oral gavage once daily for 21 days; type: functional, organism-based
In short: (§4)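 Male KK-Ay mice (8 weeks old) on high-fat diet with water ad libitum, dosed by gavage once daily for 21 days (1 or 5 mg/kg test; rosiglitazone 10 mg/kg); female C57BL/6J mice as normal controls. Blood collected at study end. Serum lipids, insulin and glucose measured per cited method. ISI calculated from fasting blood glucose and fasting insulin. Mean ± SEM, n = 7-8.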

Mus musculus [9] = assay: Hypolipidemic activity in KK-Ay diabetic mouse model assessed as reduction in serum triglyceride level at 10 mg/kg/day administered via oral gavage once daily for 21 days; type: functional, organism-based; in short: as §4
Mus musculus [10] = assay: Antidiabetic activity in KK-Ay diabetic mouse model assessed as reduction in blood glucose level after 4 hrs fasting at 10 mg/kg/day administered via oral gavage once daily measured on day 3 post dose; type: functional, organism-based
In short: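 KK-Ay mice on high-fat diet, gavaged once daily (1 or 5 mg/kg; rosiglitazone 10 mg/kg). Blood glucose monitored sequentially after 4 h fasting. Mean ± SEM, n = 8, compared with the KK-Ay model group.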

Mus musculus [11] = assay: Antidiabetic activity in KK-Ay diabetic mouse model assessed as reduction in serum insulin level at 10 mg/kg/day administered via oral gavage once daily for 21 days; type: functional, organism-based; in short: as §4
Mus musculus [12] = assay: Antidiabetic activity in KK-Ay diabetic mouse model assessed as reduction in free diet blood glucose level at 10 mg/kg/day administered via oral gavage once daily measured on day 3 post dose; type: functional, organism-based
In short: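 Non-fasted (free diet) blood glucose was tracked serially in high-fat-fed KK-Ay mice given daily gavage doses (1 or 5 mg/kg; rosiglitazone 10 mg/kg). Mean ± SEM, n = 8.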

Mus musculus [13] = assay: Antidiabetic activity in KK-Ay diabetic mouse model assessed as reduction in blood glucose level at 10 mg/kg/day administered via oral gavage once daily for 21 days measured at 30 to 60 mins post glucose challenge by oral glucose tolerance test; type: functional, organism-based
In short: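 OGTT on day 21 of daily gavage dosing in KK-Ay mice. Blood glucose read at time points including 30 and 60 min, and the AUC was calculated. Mean ± SEM, n = 8.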

Mus musculus [14] = assay: Effect on serum AST level in KK-Ay diabetic mouse model at 10 mg/kg/day administered via oral gavage once daily for 21 days; type: functional, organism-based; in short: as §4
Mus musculus [15] = assay: Hypolipidemic activity in KK-Ay diabetic mouse model assessed as reduction in serum NEFA level at 10 mg/kg/day administered via oral gavage once daily for 21 days; type: functional, organism-based; in short: as §4
Mus musculus [16] = assay: Decrease in lipid droplet accumulation in liver in KK-Ay diabetic mouse model at 10 mg/kg/day administered via oral gavage once daily for 21 days by haematoxylin and eosin staining based microscopic or morphometric method; type: functional, organism-based
In short: (§5)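 At study end, liver and abdominal white adipose tissue were fixed in 10% formaldehyde PBS (pH 7.4), paraffin-embedded, sectioned and stained with haematoxylin/eosin. Sections were assessed by microscopy or morphometry at 20×.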

Mus musculus [17] = assay: Toxicity in KK-Ay diabetic mouse model assessed as changes in body weight at 10 mg/kg/day administered via oral gavage once daily for 21 days measured every 3 days during compound dosing; type: organism-based; details: in vivo
In short: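 In high-fat-fed KK-Ay mice gavaged once daily for 21 days, individual body weight and cage food consumption were recorded every 3 days. Mean ± SEM, n = 8.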

Mus musculus [18] = assay: Decrease in hepatocyte hypertrophy in KK-Ay diabetic mouse model at 10 mg/kg/day administered via oral gavage once daily for 21 days by haematoxylin and eosin staining based microscopic or morphometric method; type: functional, organism-based; in short: as §5
Mus musculus [19] = assay: Decrease in size of adipocytes in abdominal white adipose tissue in KK-Ay diabetic mouse model at 10 mg/kg/day administered via oral gavage once daily for 21 days by haematoxylin and eosin staining based microscopic or morphometric method; type: functional, organism-based; in short: as §5
Mus musculus [20] = assay: Hypoglycemic activity in KK-Ay diabetic mouse model assessed as increase in liver hepatic glycogen level at 10 mg/kg/day administered via oral gavage once daily for 4 weeks; type: functional, organism-based
Mus musculus [21] = assay: Antidiabetic activity in KK-Ay diabetic mouse model assessed as reduction in HbA1C level at 10 mg/kg/day administered via oral gavage once daily for 21 days; type: functional, organism-based
Mus musculus [22] = assay: Hypolipidemic activity in KK-Ay diabetic mouse model assessed as reduction in serum total cholesterol level at 10 mg/kg/day administered via oral gavage once daily for 21 days; type: functional, organism-based; in short: as §4

Chain of Sucrase-isomaltase, intestinal (P23739 1-1013 limits assumed): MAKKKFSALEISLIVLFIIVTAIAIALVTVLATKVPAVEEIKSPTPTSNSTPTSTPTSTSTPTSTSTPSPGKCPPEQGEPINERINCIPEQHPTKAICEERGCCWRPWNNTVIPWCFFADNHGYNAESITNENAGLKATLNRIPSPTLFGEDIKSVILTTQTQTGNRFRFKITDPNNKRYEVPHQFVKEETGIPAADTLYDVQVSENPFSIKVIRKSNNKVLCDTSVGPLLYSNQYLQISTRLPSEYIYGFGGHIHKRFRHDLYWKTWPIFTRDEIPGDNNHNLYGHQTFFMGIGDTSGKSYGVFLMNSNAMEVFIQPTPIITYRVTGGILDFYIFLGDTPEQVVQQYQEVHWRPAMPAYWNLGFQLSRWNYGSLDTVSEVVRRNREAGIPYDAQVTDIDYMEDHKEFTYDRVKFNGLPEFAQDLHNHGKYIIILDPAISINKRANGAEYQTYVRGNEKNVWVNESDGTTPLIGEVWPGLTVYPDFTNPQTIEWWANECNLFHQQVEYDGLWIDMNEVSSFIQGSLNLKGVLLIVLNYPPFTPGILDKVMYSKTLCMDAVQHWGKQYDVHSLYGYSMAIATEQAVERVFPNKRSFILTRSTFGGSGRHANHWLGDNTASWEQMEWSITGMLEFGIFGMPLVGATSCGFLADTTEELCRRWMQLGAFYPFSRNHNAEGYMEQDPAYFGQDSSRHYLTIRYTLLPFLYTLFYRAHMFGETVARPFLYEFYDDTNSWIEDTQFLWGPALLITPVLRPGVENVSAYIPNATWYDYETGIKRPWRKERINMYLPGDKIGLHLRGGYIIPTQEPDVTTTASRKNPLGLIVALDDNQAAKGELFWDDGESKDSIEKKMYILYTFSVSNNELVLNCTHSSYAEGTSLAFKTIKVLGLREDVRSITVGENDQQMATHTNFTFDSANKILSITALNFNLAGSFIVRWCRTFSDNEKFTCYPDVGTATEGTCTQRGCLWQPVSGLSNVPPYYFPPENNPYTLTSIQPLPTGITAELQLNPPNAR
Chain of Sucrase-isomaltase, intestinal (P23739 1014-1841 limits assumed): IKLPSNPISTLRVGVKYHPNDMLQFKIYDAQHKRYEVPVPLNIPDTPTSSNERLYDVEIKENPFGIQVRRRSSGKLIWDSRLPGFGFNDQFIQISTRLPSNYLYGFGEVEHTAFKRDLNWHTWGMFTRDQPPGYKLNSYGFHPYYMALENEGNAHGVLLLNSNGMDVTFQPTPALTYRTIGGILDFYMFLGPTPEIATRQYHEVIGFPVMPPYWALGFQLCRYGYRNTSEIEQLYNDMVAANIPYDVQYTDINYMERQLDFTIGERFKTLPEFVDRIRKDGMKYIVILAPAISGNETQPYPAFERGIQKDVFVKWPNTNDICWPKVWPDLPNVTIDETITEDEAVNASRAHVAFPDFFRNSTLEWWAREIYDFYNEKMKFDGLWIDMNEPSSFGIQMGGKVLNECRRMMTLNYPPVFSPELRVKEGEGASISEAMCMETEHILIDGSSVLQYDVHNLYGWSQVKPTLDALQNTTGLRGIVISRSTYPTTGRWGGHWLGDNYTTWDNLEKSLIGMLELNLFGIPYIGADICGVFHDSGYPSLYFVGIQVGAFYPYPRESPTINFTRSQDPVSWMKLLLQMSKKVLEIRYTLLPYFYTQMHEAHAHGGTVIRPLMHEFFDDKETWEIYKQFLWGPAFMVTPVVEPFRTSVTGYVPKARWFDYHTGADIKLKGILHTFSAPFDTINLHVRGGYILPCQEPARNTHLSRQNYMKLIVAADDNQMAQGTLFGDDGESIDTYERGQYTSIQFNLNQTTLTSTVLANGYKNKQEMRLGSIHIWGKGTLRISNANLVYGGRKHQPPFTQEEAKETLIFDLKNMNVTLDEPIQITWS

Row | IC50 [1] [µM] | IC50 [2] [µM] | inhibition [3] | inhibition (Saccharomyces cerevisiae) | IC50 [4] [µM] | IC50 [5] [µM] | IC50 [6] [µM] | SMILES | further results
1 | 6.4 | 45.2 | Dose-dependent effect | Active | 3.2 | > 100 | 18.1 | CC(C)=CCC/C(C)=C/CC/C(=C/C(=O)c1cc(O)ccc1O)C(=O)O | –
2 | 61.2 | > 100 | – | Active | 32.1 | > 100 | 46.2 | CC(C)=CCC/C(C)=C/CCC(CC(=O)c1cc(O)ccc1O)C(=O)O (stereo unspecified) [FORNICIN C] | –
3 | > 100 | > 100 | – | – | > 100 | > 100 | > 100 | CC(C)=CCC/C(C)=C/CC/C(=C\Cc1cc(O)ccc1O)C(=O)O | –
4 | – | – | – | – | – | – | – | CN(CCOc1ccc(CC2SC(=O)NC2=O)cc1)c1ccccn1 (stereo unspecified) [ROSIGLITAZONE] | Activity (Mus musculus [7]): Active; Activity (Mus musculus [8]): Active; Activity (Mus musculus [9]): Active; Activity (Mus musculus [10]): Active; Activity (Mus musculus [11]): Active; Activity (Mus musculus [12]): Active; Activity (Mus musculus [13]): Active; Activity (Mus musculus [14]): inactive; Activity (Mus musculus [15]): Active; Activity (Mus musculus [16]): inactive; Activity (Mus musculus [17]): Toxic; Activity (Mus musculus [18]): inactive; Activity (Mus musculus [19]): Active; Activity (Mus musculus [20]): inactive; Activity (Mus musculus [21]): Active; Activity (Mus musculus [22]): Active
5 | 15.8 | > 100 | – | Active | 12.7 | > 100 | 80.1 | C/C(C=O)=C\CC/C(C)=C/CCC1=C[C@H](c2cc(O)ccc2O)OC1=O | –
6 | 15.8 | 56.9 | Dose-dependent effect | Active | 10.2 | > 100 | 23.8 | COC1(c2cc(O)ccc2O)C=C(CC/C=C(\C)CC/C=C(\C)C=O)C(=O)O1 (stereo unspecified) | –
7 | – | – | – | – | 273 | – | – | C[C@H]1O[C@H](O[C@H]2[C@H](O)[C@@H](O)[C@@H](O[C@H]3[C@H](O)[C@@H](O)C(O)O[C@@H]3CO)O[C@@H]2CO)[C@H](O)[C@@H](O)[C@@H]1N[C@H]1C=C(CO)[C@@H](O)[C@H](O)[C@H]1O (stereo partly specified) [ACARBOSE] | –
8 | 5.9 | 29.3 | Dose-dependent effect | Active | 1.6 | 35.5 | 17.8 | CC(C)=CCC/C(C)=C/CC/C(=C/Cc1cc(O)ccc1O)C(=O)O [GANOMYCIN B] | –
9 | 3.6 | > 100 | – | Active | 6.3 | > 100 | 45.8 | C/C1=C/CC/C(=C/Cc2cc(O)ccc2O)C(=O)OC(C)(C)[C@H](O)CC1 | –
